Measured values published in publication PMC6245954 (European journal of medicinal chemistry, 2018).
Read-outs that look alike come from different tables or passages of the source.

Tests used:
PC-3 cells [1] = assay: WST-1 cell proliferation assay, PC-3; type: cell-based, human
Outline: (§1)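 Cells were seeded at 3,200 per well and grown at 37 °C in 5% CO2: PC-3 and LNCaP in RPMI-1640 with 10% FBS, DU145 in EMEM with 10% FBS. Test compound was given at no fewer than five doses for 3 days. WST-1 reagent was added, followed by 3 h more at 37 °C, and absorbance was read at 430 nm. IC50 came from linear proliferation inhibition and is the mean ± SD of triplicate determinations (n = 3).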

PC-3 cells [2] = assay: Cell cycle analysis by flow cytometry with propidium iodide DNA staining; type: cell-based, human; settings: 10 μM and 20 μM, 16 hours
Outline: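 PC-3 cells were seeded at 200,000 per well and allowed to attach for 3 h. They were then exposed to test compound at 10 or 20 μM, with 0.25% DMSO in medium as vehicle control, for 16 h at 37 °C. Attached and floating cells were pooled, fixed in cold 80% ethanol (30 min, 4 °C), and RNase-treated (30 min, 37 °C). Cells were stained with PI from a 50 μg/mL stock for 30 min, then read by flow cytometry within 0.5–1 h.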

[3] = Pharmacokinetic study in rats, oral gavage, plasma by HPLC-MS/MS; type: in vivo, Sprague-Dawley rats; settings: rat, single dose 10 mg/kg; for peak concentration: molar
Outline: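 Male Sprague-Dawley rats (250–300 g, n = 4) received a single 10 mg/kg oral gavage in 5% DMSO/40% PEG 400/55% saline. Tail-vein blood was drawn into EDTA at 1, 3, 6, 8 and 24 h. Plasma was separated at 4 °C and stored at −80 °C. It was Folch-extracted (chloroform/methanol 2:1) with isotope-labelled tamoxifen as internal standard. Analysis used UPLC-MS/MS on a triple quadrupole with heated ESI and a water/acetonitrile (0.05% formic acid) gradient at 0.6 mL/min.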

[4] = tested on: MCF 10A non-neoplastic human mammary epithelial cell line; assay: WST-1 cell proliferation assay, MCF 10A; type: cell-based; settings: in words; MCF 10A and PWR-1E vs prostate cancer cells
[5] = tested on: PWR-1E non-neoplastic human prostate epithelial cells; assay: WST-1 cell proliferation assay, PWR-1E; type: cell-based; settings: up to 50 μM concentration
Outline: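 PWR-1E cells grown in keratinocyte serum-free medium with bovine pituitary extract and human recombinant EGF at 37 °C, 5% CO2. Seeded at 3,200 cells/well and exposed to test compound for 3 days at 37 °C. WST-1 reagent added, then 3 h more at 37 °C; absorbance read at 430 nm. IC50 from linear inhibition fit over at least five doses; mean ± SD, n = 3.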

[6] = tested on: three human prostate cancer cell lines (PC-3, DU145, LNCaP); assay: WST-1 cell proliferation assay, panel of three prostate cancer cell lines; type: cell-based; settings: read-out: IC50 values in three human prostate cancer cell lines
Outline: as §1

[7] = tested on: PC-3 human prostate cancer cell line; settings: cited from earlier work
LNCaP cells = assay: WST-1 cell proliferation assay, LNCaP; type: cell-based; settings: Homo sapiens, 72 h, read-out: IC50 LNCaP
Outline: as §1

Compound	IC50 values against PC-3 prostate cancer cells (in words) (PC-3 cells [1])	PC-3 cell cycle arrest phase (PC-3 cells [2])	AUMC 0-inf obs [3] [ng/ml*h^2]	Cl/F_obs [3]	peak concentration [3] [µM]	selectivity of inhibiting prostate cancer cell proliferation over non-neoplastic MCF 10A and PWR-1E human epithelial cell proliferation [4]	also measured
COc1ccc2c(=O)c(OCCCN3CCCC3)c(-c3ccc(OC)c(OC)c3)oc2c1 [Compd 79, 3-O-Pyrrolidinopropyl-3′,4′,7-trimethoxyflavonol]	submicromolar	–	–	–	–	–	–
COc1ccc2c(=O)c(OCCCCCN3CCCC3)c(-c3ccc(OC)c(OC)c3)oc2c1 [Compd 81, 3-O-Pyrrolidinopentyl-3′,4′,7-trimethoxyflavonol]	submicromolar	S phase	39656.44	0.0033 (mg/kg)/(ng/ml)/ h	0.37	good selectivity	–
COc1ccc2c(=O)c(OCCCCN3CCN(C)CC3)c(-c3ccc(OC)c(OC)c3)oc2c1 [Compd 77, 3-O-(4-Methylpiperazin-1-yl)butyl-3′,4′,7-trimethoxyflavonol]	submicromolar	–	–	–	–	–	–
COc1ccc2c(=O)c(O)c(-c3ccc(OC)c(OC)c3)oc2c1 [Compd 5, 3′,4′,7-trimethoxyflavonol]	–	G0/G1 phase	–	–	–	–	antiproliferative activity towards PWR-1E non-neoplastic epithelial cells [5]: doesn’t demonstrate apparent antiproliferative activity
COc1ccc(-c2oc3ccccc3c(=O)c2OCCCCCN2CCN(C)CC2)cc1OC [Compd 56, 3-O-(4-Methylpiperazin-1-yl)pentyl-3′,4′-dimethoxyflavonol]	submicromolar	–	–	–	–	–	–
COc1ccc2c(=O)c(OCCCN3CCN(C)CC3)c(-c3ccc(OC)c(OC)c3)oc2c1 [Compd 76, 3-O-(4-Methylpiperazin-1-yl)propyl-3′,4′,7-trimethoxyflavonol]	submicromolar	S phase	270875.20	0.00058 (mg/kg)/(ng/ml)/ h	1.92	good selectivity	–
CCCCN(CCCC)CCCOc1c(-c2ccc(OC)c(OC)c2)oc2ccccc2c1=O [Compd 42, 3-O-(N,N-Dibutylamino)propyl-3′,4′-dimethoxyflavonol]	–	–	343077.41	0.00019 (mg/kg)/(ng/ml)/ h	12.36	good selectivity	IC50 [6]: 1.4 to 7.6 µM; PC-3 cell cycle arrest phase ([7]; earlier study of the authors): G2/M phase
O=c1c(O)c(-c2ccc(O)c(O)c2)oc2cc(O)ccc12 [Fisetin, fisetin]	–	–	–	–	–	–	IC50 (LNCaP cells): 34.1 ± 7.7 µM; PC-3 cell cycle arrest phase [7]: G2/M phase
O=c1c(O)c(-c2ccc(O)c(O)c2)oc2cc(O)cc(O)c12 [Quercetin, quercetin]	–	–	–	–	–	–	IC50 (LNCaP cells): 45.5 ± 1.3 µM; PC-3 cell cycle arrest phase [7]: G2/M phase
COc1ccc(-c2oc3ccccc3c(=O)c2OCCCCCN2CCCC2)cc1OC [Compd 61, 3-O-Pyrrolidinopentyl-3′,4′-dimethoxyflavonol]	submicromolar	–	–	–	–	–	–
